From ChEMBL document CHEMBL1255300, “Pharmacodynamics of the antibacterial effect and emergence of resistance to tomopenem, formerly RO4908463/CS-023, in an in vitro pharmacokinetic model of Staphylococcus aureus infection” (Antimicrob Agents Chemother, 2008)
In brackets after ≈: the same amount, converted by molar mass. Activity calls are given as the source filed them. The rule behind the calls is not given here.

What was measured:
Staphylococcus aureus [1] = test: Antibacterial activity against methicillin-resistant Staphylococcus aureus 33827 assessed as viable count at 4 times of MIC after 24 hrs using 10^6 CFU/ml inoculum; format: functional, organism-based
Staphylococcus aureus [2] = test: T>MIC for 2-log drop in count in methicillin-resistant Staphylococcus aureus 33922 in in vitro pharmacokinetic model after 24 hrs using 10^8 CFU/ml inoculum; format: functional
Staphylococcus aureus [3] = test: T>MIC for 1-log drop in count in methicillin-resistant Staphylococcus aureus 33820 in in vitro pharmacokinetic model after 24 hrs using 10^6 CFU/ml inoculum; format: functional
Staphylococcus aureus [4] = test: Antibacterial activity against methicillin-resistant Staphylococcus aureus 33827 assessed as viable count at 2 times of MIC after 24 hrs using 10^6 CFU/ml inoculum; format: functional, organism-based
Staphylococcus aureus [5] = test: Antibacterial activity against methicillin-resistant Staphylococcus aureus 33922 assessed as viable count at 4 times of MIC after 24 hrs using 10^6 CFU/ml inoculum; format: functional, organism-based
Staphylococcus aureus [6] = test: Antibacterial activity against methicillin-resistant Staphylococcus aureus 33829 infected in in vitro pharmacokinetic model assessed as time required to 99.9% killing at 1500 mg, iv every 8 hrs using 10^6 CFU/ml inoculum; format: functional
In short: (§1)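 Single-compartment dilutional in vitro PK model, 10% Mueller-Hinton broth, 37°C, stirred, dilution 132 ml/h. […] Inoculum 10^6 CFU/ml (added 45 min pre-dose) or 10^8 CFU/ml (run overnight). Viable counts by spiral plating, beta-lactamase neutralization, detection limit 10^2 CFU/ml. At least triplicate.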

Staphylococcus aureus [7] = test: Antibacterial activity against methicillin-resistant Staphylococcus aureus 33922 infected in in vitro pharmacokinetic model assessed as reduction in viable count at 1500 mg, iv every 8 hrs measured after 12 hrs using 10^8 CFU/ml inoculum; format: functional
Staphylococcus aureus [8] = test: Antibacterial activity against methicillin-resistant Staphylococcus aureus 33827 infected in in vitro pharmacokinetic model assessed as time required to 99.9% killing at 750 mg, iv every 8 hrs using 10^6 CFU/ml inoculum; format: functional; in short: as §1
Staphylococcus aureus [9] = test: Antibacterial activity against methicillin-resistant Staphylococcus aureus 33922 infected in in vitro pharmacokinetic model assessed as reduction in viable count at 750 mg, iv every 8 hrs measured after 48 hrs using 10^8 CFU/ml inoculum; format: functional
Staphylococcus aureus [10] = test: Antibacterial activity against methicillin-resistant Staphylococcus aureus 33820 infected in in vitro pharmacokinetic model assessed as time required to 99.9% killing at 750 mg, iv every 8 hrs using 10^6 CFU/ml inoculum; format: functional
Staphylococcus aureus [11] = test: Antibacterial activity against methicillin-resistant Staphylococcus aureus 33829 infected in in vitro pharmacokinetic model assessed as reduction in viable count at 1500 mg, iv every 8 hrs measured after 24 hrs using 10^6 CFU/ml inoculum; format: functional; in short: as §1
[12] = Plasma protein binding in human; format: ADME, cell-free; conditions: read-out: PPB
Staphylococcus aureus [13] = test: AUBKC (0 to 24 hrs) in methicillin-resistant Staphylococcus aureus 33829 infected in in vitro pharmacokinetic model at 1500 mg, iv every 8 hrs using 10^6 CFU/ml inoculum; format: functional
In short: (§2)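 Single-compartment dilutional in vitro PK model at 37°C in 10% Mueller-Hinton broth, stirred, flow 132 ml/h. […] Inoculum 10^6 CFU/ml added 45 min before dosing, or 10^8 CFU/ml run overnight. Viable counts with β-lactamase neutralisation. AUBKC by log-linear trapezoidal rule, at least triplicate.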

Staphylococcus aureus [14] = test: Antibacterial activity against methicillin-resistant Staphylococcus aureus 33815 infected in in vitro pharmacokinetic model assessed as time required to 99% killing at 1500 mg, iv every 8 hrs using 10^8 CFU/ml inoculum; format: functional
In short: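 T99 and T99.9 were taken as the times for the count to fall 99% or 99.9% from time 0, using serial viable counts over 48 h. Inoculum was 10^8 CFU/ml, grown overnight in the model before dosing.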

Staphylococcus aureus [15] = test: Antibacterial activity against methicillin-resistant Staphylococcus aureus 33921 infected in in vitro pharmacokinetic model assessed as reduction in viable count at 1500 mg, iv every 8 hrs measured after 48 hrs using 10^6 CFU/ml inoculum; format: functional; in short: as §1
Staphylococcus aureus [16] = test: Antibacterial activity against methicillin-resistant Staphylococcus aureus 33820 in in vitro pharmacokinetic model assessed as viable count at 6 times of MIC; format: functional
In short: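 Population analysis before drug exposure (time 0). Model samples were plated on nutrient agar without drug and with tomopenem at 2×, 4× and 6× MIC (10% MHB MIC), and growth was recorded as log CFU/ml. Detection limit 2 log10.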

Staphylococcus aureus [17] = test: Antibacterial activity against methicillin-resistant Staphylococcus aureus 33820 by broth dilution method; format: functional
In short: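 Standard CLSI broth dilution MIC.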

Staphylococcus aureus [18] = test: Antibacterial activity against methicillin-resistant Staphylococcus aureus 33922 infected in in vitro pharmacokinetic model assessed as time required to 99% killing at 750 mg, iv every 8 hrs using 10^8 CFU/ml inoculum; format: functional
Staphylococcus aureus [19] = test: Antibacterial activity against methicillin-resistant Staphylococcus aureus 33815 infected in in vitro pharmacokinetic model assessed as reduction in viable count at 750 mg, iv every 8 hrs measured after 48 hrs using 10^8 CFU/ml inoculum; format: functional
In short: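 PK model at 37°C in 10% MHB. […] A 0.5 McFarland suspension (1 ml) was added and the model run overnight to reach 10^8 CFU/ml before dosing. Counts were spiral-plated on nutrient agar with β-lactamase. Change in log CFU/ml was measured from time 0; at least triplicate.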

Staphylococcus aureus [20] = test: Antibacterial activity against methicillin-resistant Staphylococcus aureus 33922 by 10% MH broth method; format: functional
Staphylococcus aureus [21] = test: Antibacterial activity against methicillin-sensitive Staphylococcus aureus 5956 infected in in vitro pharmacokinetic model assessed as time required to 99% killing at 750 mg, iv every 8 hrs using 10^6 CFU/ml inoculum; format: functional
Staphylococcus aureus [22] = test: AUBKC (0 to 24 hrs) in methicillin-resistant Staphylococcus aureus 33921 infected in in vitro pharmacokinetic model at 750 mg, iv every 8 hrs using 10^6 CFU/ml inoculum; format: functional; in short: as §2
Staphylococcus aureus [23] = test: T>MIC for static effect in methicillin-sensitive Staphylococcus aureus 5956 in in vitro pharmacokinetic model after 24 hrs using 10^6 CFU/ml inoculum; format: functional
Staphylococcus aureus [24] = test: T>MIC for 1-log drop in count in methicillin-resistant Staphylococcus aureus 33827 in in vitro pharmacokinetic model after 24 hrs using 10^6 CFU/ml inoculum; format: functional
Staphylococcus aureus [25] = test: AUBKC (0 to 24 hrs) in methicillin-sensitive Staphylococcus aureus 5956 infected in in vitro pharmacokinetic model at 1500 mg, iv every 8 hrs using 10^6 CFU/ml inoculum; format: functional
Staphylococcus aureus [26] = test: T>MIC for 3-log drop in count in methicillin-resistant Staphylococcus aureus 33815 in in vitro pharmacokinetic model after 24 hrs using 10^6 CFU/ml inoculum; format: functional
Staphylococcus aureus [27] = test: Antibacterial activity against methicillin-resistant Staphylococcus aureus 33815 assessed as viable count at 2 times of MIC after 24 hrs using 10^6 CFU/ml inoculum; format: functional, organism-based
In short: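 Population analysis during tomopenem dose-ranging runs in the in vitro PK model (10^6 CFU/ml, T>MIC 0-100%). […] Growth counted as log CFU/ml, detection limit 2 log10.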

## C[C@@H](O)[C@H]1C(=O)N2C(C(=O)O)=C(S[C@H]3C[C@@H](C(=O)N4CC[C@H](NC(=O)CNC(=N)N)C4)N(C)C3)[C@H](C)[C@H]12 [TOMOPENEM]
Staphylococcus aureus [1]
  Activity: inactive
Staphylococcus aureus [2]
  fT>MIC: 4.7%
Staphylococcus aureus [3]
  fT>MIC: 9.9%
Staphylococcus aureus [4]
  Activity: inactive
Staphylococcus aureus [5]
  Activity: inactive
Staphylococcus aureus [6]
  Time: 12 h
Staphylococcus aureus [7]
  log10CFU/ml: 1.5
Staphylococcus aureus [8]
  Time: 7 h
Staphylococcus aureus [9]
  log10CFU/ml: 5.8
Staphylococcus aureus [10]
  Time: 12 h
Staphylococcus aureus [11]
  log10CFU/ml: 4.2
[12]
  fraction unbound: > 0.9
Staphylococcus aureus [13]
  AUBC: 30 log10CFU/ml.hr
Staphylococcus aureus [14]
  Time: 16 h
Staphylococcus aureus [15]
  log10CFU/ml: 3.7
Staphylococcus aureus [16]
  log10CFU/ml: <2
Staphylococcus aureus [17]
  MIC: 16 µg/mL (≈ 29.8 µM)
Staphylococcus aureus [18]
  Time: 12 h
Staphylococcus aureus [19]
  log10CFU/ml: 5
Staphylococcus aureus [20]
  MIC: 0.25 µg/mL (≈ 0.465 µM)
Staphylococcus aureus [21]
  Time: 4 h
Staphylococcus aureus [22]
  AUBC: 30.9 log10CFU/ml.hr
Staphylococcus aureus [23]
  fT>MIC: 6%
Staphylococcus aureus [24]
  fT>MIC: 24.4%
Staphylococcus aureus [25]
  AUBC: 22.7 log10CFU/ml.hr
Staphylococcus aureus [26]
  fT>MIC: 17.1%
Staphylococcus aureus [27]
  Activity: Active
